Data taken from article PMC4635625 (Neuropharmacology, 2015).
Counter-ions that a name gives are not always drawn. Like-named read-outs stand apart in the source and are kept apart here.

Legend:
[1] = biological target: α6L9′Sβ2L9′SLFM/AAQA (α6β2‡) nAChR (Rattus norvegicus, UniProt P12390+P43143, L273S/L280S/L348M/R364A/R365A/R367A); assay: cell-based; type: cell-based
α6β2‡ nAChR = α6β2‡ nAChR (Rattus norvegicus, UniProt P12390+P43143, L273S/L280S/L348M/R364A/R365A/R367A); type: cell-based
[2] = biological target: α6β2‡ nAChR, TrpB (α6:W149) = Trp (Rattus norvegicus, UniProt P12390+P43143, L273S/L280S/L348M/R364A/R365A/R367A); assay: TEVC dose-response, nonsense suppression series, Trp at TrpB; type: cell-based
Chain of α6β2‡ nAChR, TrpB (α6:W149) = Trp (P43143 31-493 L280S): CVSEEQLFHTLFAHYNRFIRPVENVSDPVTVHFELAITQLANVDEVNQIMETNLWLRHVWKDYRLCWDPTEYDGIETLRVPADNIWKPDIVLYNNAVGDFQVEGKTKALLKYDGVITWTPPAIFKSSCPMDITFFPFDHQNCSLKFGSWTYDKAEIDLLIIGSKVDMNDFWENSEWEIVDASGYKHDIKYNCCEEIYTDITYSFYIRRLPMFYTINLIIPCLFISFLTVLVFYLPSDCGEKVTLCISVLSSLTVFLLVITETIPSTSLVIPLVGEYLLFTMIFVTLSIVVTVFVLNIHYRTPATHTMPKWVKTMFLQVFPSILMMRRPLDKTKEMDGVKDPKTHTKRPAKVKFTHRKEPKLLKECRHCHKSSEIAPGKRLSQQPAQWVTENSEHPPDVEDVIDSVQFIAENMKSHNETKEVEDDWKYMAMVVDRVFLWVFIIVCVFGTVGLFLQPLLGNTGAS
Chain of α6β2‡ nAChR, TrpB (α6:W149) = Trp (P12390 25-500 L273S/L348M/R364A/R365A/R367A): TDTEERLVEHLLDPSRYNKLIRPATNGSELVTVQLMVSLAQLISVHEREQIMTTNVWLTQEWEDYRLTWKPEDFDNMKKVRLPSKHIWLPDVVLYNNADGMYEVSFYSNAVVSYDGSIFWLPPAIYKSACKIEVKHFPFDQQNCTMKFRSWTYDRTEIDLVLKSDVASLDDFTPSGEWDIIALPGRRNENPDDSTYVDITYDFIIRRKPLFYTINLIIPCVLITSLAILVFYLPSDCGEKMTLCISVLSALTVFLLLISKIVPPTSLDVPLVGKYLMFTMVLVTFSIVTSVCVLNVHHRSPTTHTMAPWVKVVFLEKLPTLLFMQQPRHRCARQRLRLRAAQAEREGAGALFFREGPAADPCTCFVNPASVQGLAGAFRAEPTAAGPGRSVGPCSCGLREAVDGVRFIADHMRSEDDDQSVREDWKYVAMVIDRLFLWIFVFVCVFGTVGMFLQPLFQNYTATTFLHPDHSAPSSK

[3] = biological target: α6β2‡ nAChR, TrpB (α6:W149) = 5-Me-Trp (Rattus norvegicus, UniProt P12390+P43143, L273S/L280S/L348M/R364A/R365A/R367A/W179X); assay: TEVC dose-response, nonsense suppression, MeTrp at TrpB; type: cell-based
[4] = biological target: α6β2‡ nAChR, TrpB (α6:W149) = 5-F1Trp (Rattus norvegicus, UniProt P12390+P43143, L273S/L280S/L348M/R364A/R365A/R367A/W179X); assay: TEVC dose-response, nonsense suppression, 5-F1Trp at TrpB; type: cell-based
[5] = biological target: α6β2‡ nAChR, TrpB (α6:W149) = 5-Br-Trp (Rattus norvegicus, UniProt P12390+P43143, L273S/L280S/L348M/R364A/R365A/R367A/W179X); assay: TEVC dose-response, nonsense suppression, BrTrp at TrpB; type: cell-based
[6] = biological target: α6β2‡ nAChR, TrpB (α6:W149) = 5,7-F2Trp (Rattus norvegicus, UniProt P12390+P43143, L273S/L280S/L348M/R364A/R365A/R367A/W179X); assay: TEVC dose-response, nonsense suppression, F2Trp at TrpB; type: cell-based
[7] = biological target: α6β2‡ nAChR, TrpB (α6:W149) = 5,6,7-F3Trp (Rattus norvegicus, UniProt P12390+P43143, L273S/L280S/L348M/R364A/R365A/R367A/W179X); assay: TEVC dose-response, nonsense suppression, F3Trp at TrpB; type: cell-based
[8] = biological target: TrpB (α6:W149) in α6β2‡ nAChR (Rattus norvegicus, UniProt P12390+P43143, L273S/L280S/L348M/R364A/R365A/R367A); assay: Fluorination plot; type: cell-based; conditions: for cation-π interaction with the indole side chain of TrpB: fluorination plot at TrpB in α6β2‡
Chain of TrpB (α6:W149) in α6β2‡ nAChR (P43143 31-493 L280S): as the sequence (P43143 31-493 L280S) above
Chain of TrpB (α6:W149) in α6β2‡ nAChR (P12390 25-500 L273S/L348M/R364A/R365A/R367A): as the sequence (P12390 25-500 L273S/L348M/R364A/R365A/R367A) above
In short: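 Rat α6β2‡ with UAG at TrpB, 10:1 α6:β2 mRNA, coinjected with photodeprotected fluoro-Trp–tRNA (25 ng mRNA per cell) into stage V–VI Xenopus oocytes; 24–48 h at 18 °C in ND96 pH 7.5. TEVC at −60 mV, 15 s agonist pulses in Ca2+-free ND96. EC50 from Hill fits of normalized averaged data. Log fold-shift in EC50 plotted against calculated cation–fluoro-Trp binding energy.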

α4β2 nAChR = conditions: ref Dougherty and Van Arnam, 2014; cited from earlier work
[9] = biological target: α6β2‡ nAChR, TrpB (α6:W149) = 4-F1Trp (Rattus norvegicus, UniProt P12390+P43143, L273S/L280S/L348M/R364A/R365A/R367A/W179X); assay: TEVC dose-response, nonsense suppression, 4-F1Trp at TrpB; type: cell-based; conditions: TrpB = 4-F1Trp; 10:1 α6β2‡
[10] = biological target: α6β2‡ nAChR, TrpB (α6:W149) = 6-F1Trp (Rattus norvegicus, UniProt P12390+P43143, L273S/L280S/L348M/R364A/R365A/R367A/W179X); assay: TEVC dose-response, nonsense suppression, 6-F1Trp at TrpB; type: cell-based; conditions: TrpB = 6-F1Trp; 10:1 α6β2‡
[11] = biological target: α6β2‡ nAChR, TrpB (α6:W149) = 5-CNTrp (Rattus norvegicus, UniProt P12390+P43143, L273S/L280S/L348M/R364A/R365A/R367A/W179X); assay: TEVC dose-response, nonsense suppression, CNTrp at TrpB; type: cell-based; conditions: 10:1 α6β2‡
muscle-type nAChR = conditions: ref Beene et al., 2002; cited from earlier work
[12] = agonist panel, α6-biased population, holding potential −60 mV
[13] = agonist panel, α6-biased population, Hill coefficient
[14] = agonist panel, α6-biased population, range of maximum currents
[15] = Table 4, fold-shift in EC50 relative to Trp

Chain of α6L9′Sβ2L9′SLFM/AAQA (α6β2‡) nAChR (P43143 31-493 L280S): as the sequence (P43143 31-493 L280S) above
Chain of α6L9′Sβ2L9′SLFM/AAQA (α6β2‡) nAChR (P12390 25-500 L273S/L348M/R364A/R365A/R367A): as the sequence (P12390 25-500 L273S/L348M/R364A/R365A/R367A) above
Chain of α6β2‡ nAChR (P43143 31-493 L280S): as the sequence (P43143 31-493 L280S) above
Chain of α6β2‡ nAChR (P12390 25-500 L273S/L348M/R364A/R365A/R367A): as the sequence (P12390 25-500 L273S/L348M/R364A/R365A/R367A) above

C[N+](C)(C)CCO [Ch, choline chloride]
Imax [1]: 2.08–15.4 µA | nH [1]: 1.32 ± 0.05 | EC50 ([1]; EC50): 159000 ± 7000 nM | Eff (α6β2‡ nAChR): 0.33 ± 0.02

CN1CCC[C@H]1c1cccnc1 [Nic, (−)-nicotine tartrate]
Imax [1]: 9.48–54.4 µA | nH [1]: 1.38 ± 0.05 | Eff (α6β2‡ nAChR): 0.49 ± 0.03 | Imax ([2]; Table 4): 0.09–5.8 µA | nH ([2]; Table 4): 1.43 ± 0.06 | Imax ([3]; Table 4): 0.31–3.95 µA | nH ([3]; Table 4): 1.36 ± 0.05 | Imax ([4]; Table 4, TrpB = F1Trp): 0.07–2.06 µA | nH ([4]; Table 4, TrpB = F1Trp): 1.39 ± 0.06 | Imax ([5]; Table 4): 0.08–5.65 µA | nH ([5]; Table 4): 1.42 ± 0.04 | Imax ([6]; Table 4): 0.32–2.13 µA | nH ([6]; Table 4): 1.30 ± 0.06 | Imax ([7]; Table 4): 0.05–1.05 µA | nH ([7]; Table 4): 1.28 ± 0.03 | cation-π interaction with the indole side chain of TrpB [8]: do not make cation-π interactions | cation-π interaction to TrpB (α4β2 nAChR): strong cation-π interaction

C1=C(/c2cncnc2)CCCNCC/1 [TC299]
EC50 [1, 12]: 71 ± 3 nM | nH [1, 13]: 0.99 ± 0.04 | Imax [1, 14]: 1.73–21.9 µA | EC50 ([2]; Table 4): 93 ± 4 nM | Imax ([2]; Table 4): 0.33–3.78 µA | nH ([2]; Table 4): 1.09 ± 0.04 | Fold [2, 15]: 1 | EC50 ([3]; Table 4): 73 ± 4 nM | Imax ([3]; Table 4): 0.15–2.35 µA | nH ([3]; Table 4): 0.92 ± 0.03 | Fold [3, 15]: 0.78 | EC50 ([4]; Table 4, TrpB = F1Trp): 220 ± 10 nM | Imax ([4]; Table 4, TrpB = F1Trp): 0.27–3.49 µA | nH ([4]; Table 4, TrpB = F1Trp): 1.01 ± 0.04 | Fold ([4]; Table 4, fold-shift in EC50 relative to Trp, TrpB = F1Trp): 2.37 | EC50 ([5]; Table 4): 250 ± 8 nM | Imax ([5]; Table 4): 0.1–7.71 µA | nH ([5]; Table 4): 1.01 ± 0.03 | Fold [5, 15]: 2.69 | EC50 ([6]; Table 4): 138 ± 6 nM | Imax ([6]; Table 4): 0.06–1.87 µA | nH ([6]; Table 4): 0.98 ± 0.04 | Fold [6, 15]: 1.48 | EC50 ([7]; Table 4): 630 ± 30 nM | Imax ([7]; Table 4): 0.05–0.28 µA | nH ([7]; Table 4): 0.90 ± 0.03 | Fold [7, 15]: 6.77

O=c1cccc2n1C[C@@H]1CNC[C@H]2C1 [Cyt, cytisine]
Imax [1]: 0.57–31.9 µA | nH [1]: 1.31 ± 0.05 | potency (EC50) relative to ACh [1]: slightly more potent | EC50 ([1]; EC50): 27 ± 1 nM | Eff (α6β2‡ nAChR): 0.28 ± 0.01

CC(=O)OCC[N+](C)(C)C [ACh, Acetylcholine chloride]
nH [1, 13]: 1.36 ± 0.03 | Imax [1, 14]: 0.28–14.9 µA | nH ([1]; α6:β2 mRNA ratio 1:1, Hill coefficient): 1.15 ± 0.06 | Imax ([1]; α6:β2 mRNA ratio 1:1, range of maximum currents): 4.42–14.2 | nH ([1]; α6:β2 mRNA ratio 1:2, Hill coefficient): 1.23 ± 0.05 | Imax ([1]; α6:β2 mRNA ratio 1:2, range of maximum currents): 3.06–31.7 | nH ([1]; α6:β2 mRNA ratio 1:5, Hill coefficient): 0.95 ± 0.04 | Imax ([1]; α6:β2 mRNA ratio 1:5, range of maximum currents): 0.70–8.21 | nH ([1]; α6:β2 mRNA ratio 1:10, Hill coefficient): 0.83 ± 0.02 | Imax ([1]; α6:β2 mRNA ratio 1:10, range of maximum currents): 1.01–4.67 | nH ([1]; α6:β2 mRNA ratio 1:20, Hill coefficient): 0.86 ± 0.03 | Imax ([1]; α6:β2 mRNA ratio 1:20, range of maximum currents): 1.01–10.9 | nH ([1]; α6:β2 mRNA ratio 2:1, Hill coefficient): 1.14 ± 0.03 | Imax ([1]; α6:β2 mRNA ratio 2:1, range of maximum currents): 0.94–79.5 | nH ([1]; α6:β2 mRNA ratio 5:1, Hill coefficient): 1.17 ± 0.04 | Imax ([1]; α6:β2 mRNA ratio 5:1, range of maximum currents): 0.70–79.9 | nH ([1]; α6:β2 mRNA ratio 10:1, Hill coefficient): 1.17 ± 0.04 | Imax ([1]; α6:β2 mRNA ratio 10:1, range of maximum currents): 4.85–70.7 | nH ([1]; α6:β2 mRNA ratio 20:1, Hill coefficient): 1.64 ± 0.05 | Imax ([1]; α6:β2 mRNA ratio 20:1, range of maximum currents): 0.25–1.44 | nH ([1]; α6:β2 mRNA ratio 50:1, Hill coefficient): 1.17 ± 0.03 | Imax ([1]; α6:β2 mRNA ratio 50:1, range of maximum currents): 8.25–57.3 | currents in response to acetylcholine ([1]; α6L9′Sβ2L9′SLFM/AAQA in oocytes): greater than 1 µA | Imax ([2]; 10:1 α6β2‡): 0.28–14.9 uA | nH ([2]; 10:1 α6β2‡): 1.36 ± 0.03 | Imax ([3]; 10:1 α6β2‡): 0.19–19.4 uA | nH ([3]; 10:1 α6β2‡): 1.18 ± 0.02 | Imax [9]: 0.71–6.92 uA | nH ([4]; TrpB = 5-F1Trp, 10:1 α6β2‡): 1.37 ± 0.03 | Imax [10]: 0.18–4.28 uA | nH [10]: 1.30 ± 0.04 | Imax ([5]; 10:1 α6β2‡): 0.22–15.1 uA | nH ([5]; 10:1 α6β2‡): 1.32 ± 0.04 | Imax ([6]; 10:1 α6β2‡): 0.76–9.33 uA | nH ([6]; 10:1 α6β2‡): 1.43 ± 0.02 | Imax [11]: 0.31–13.3 uA | Imax ([7]; 10:1 α6β2‡): 0.09–1.94 uA | nH ([7]; 10:1 α6β2‡): 1.04 ± 0.03 | slope of linear trend of fluorination plot ([8]; 10:1 α6β2‡, trend excludes 5-CNTrp and 4-F1Trp): −0.10 | cation-π interaction with the indole side chain of TrpB [8]: strong cation-π interaction | cation-π interaction (muscle-type nAChR): does | cation-π interaction to TrpB (α4β2 nAChR): strong cation-π interaction

c1cnc2cc3c(cc2n1)[C@@H]1CNC[C@H]3C1 [Var, varenicline]
EC50 ([1]; EC50, agonist panel, α6-biased population, holding potential −60 mV): 31 ± 3 nM | potency (EC50) relative to ACh ([1]; agonist panel at α6β2‡, in words): slightly more potent | nH [1, 13]: 1.08 ± 0.08 | Imax [1, 14]: 0.51–12.1 µA

Clc1ccc(C2CC3CCC2N3)cn1 (racemic) [Epi, (±)-epibatidine]
nH [1, 13]: 1.9 ± 0.2 | Imax [1, 14]: 0.47–2.81 µA

C[N+](C)(C)CCOC(N)=O.[Cl-] [CCh, carbamylcholine chloride]
EC50 [1, 12]: 1360 ± 50 nM | nH [1, 13]: 1.12 ± 0.04 | Imax [1, 14]: 3.63–52.5 µA
